{"data": "Results from different studies", "target": "NT-3 growth factor receptor (NTRK3, Homo sapiens, UniProt Q16288)", "note": "Compare with care: the assays were run in different laboratories."}
{"SMILES": "FC(F)(F)Oc1cccc(-c2cnc3ccc(-c4ccncc4)nn23)c1", "observed": "cell-free assay", "technique": "competition with immobilised ligand", "tested at": "5 µM", "remaining binding": "20%"}
{"SMILES": "CC(=O)N1CCC(c2ccc(C(=O)NC(=N)N)cc2C(F)(F)F)CC1", "observed": "cell-free assay", "technique": "competition with immobilised ligand", "tested at": "1 µM", "remaining binding": "100%"}
{"SMILES": "Cc1cnc(Nc2ccc(C(=O)N3CCC(N4CCCC4)CC3)cc2)nc1-c1cc2ccccc2s1", "observed": "binding", "technique": "competition with immobilised ligand", "tested at": "1 µM", "remaining binding": "16%"}
{"SMILES": "c1cncc(-c2cccc(Nc3nccc(NC4CCCCC4)n3)c2)c1", "observed": "binding", "technique": "competition with immobilised ligand", "tested at": "10 µM", "remaining binding": "27%"}
{"SMILES": "COc1cnc(Nc2cccc(S(N)(=O)=O)c2)nc1N1CCN(c2ccccc2)CC1", "observed": "binding", "technique": "competition with immobilised ligand", "tested at": "1 µM", "remaining binding": "61%"}
{"SMILES": "O=C(NCCCN1CCOCC1)c1ccc(Nc2nccc(-c3cc4ccccc4s3)n2)cc1", "observed": "binding", "technique": "competition with immobilised ligand", "tested at": "1 µM", "remaining binding": "75%"}
{"SMILES": "O=C(NCC1CCOCC1)c1n[nH]cc1NC(=O)c1c(F)cccc1F", "observed": "binding", "technique": "competition with immobilised ligand", "tested at": "1 µM", "remaining binding": "98%"}
{"SMILES": "CSc1cccnc1N1CCN(Cc2nc3ccccc3[nH]2)CC1", "observed": "cell-free assay", "technique": "competition with immobilised ligand", "tested at": "1 µM", "remaining binding": "83%"}
{"SMILES": "N[C@@H]1CCN(c2nccc(-c3cnn4ncccc34)n2)C1", "observed": "binding", "tested at": "1 µM", "remaining binding": "100%"}
{"SMILES": "CN1CCN(c2cnc3c(C4CCN(C(=O)c5ccc(OC(F)(F)F)cc5N)CC4)ncnc3c2)CC1", "observed": "cell-free assay", "technique": "competition with immobilised ligand", "tested at": "1 µM", "remaining binding": "100%"}
{"SMILES": "C[C@H]1CCN(c2nccc(-c3cnn4ncccc34)n2)C1", "observed": "binding", "tested at": "1 µM", "remaining binding": "63%"}
{"SMILES": "CNC(=O)Nc1ccc2c(c1)CC[C@@]21OC(=O)N(CC(=O)N(Cc2ccc(F)cc2)[C@@H](C)C(F)(F)F)C1=O", "observed": "cell-free assay", "technique": "competition with immobilised ligand", "tested at": "1 µM", "remaining binding": "84%"}
{"SMILES": "F[C@@H]1CCN(c2nccc(-c3cnn4ncccc34)n2)C1", "observed": "binding", "tested at": "1 µM", "remaining binding": "100%"}
{"SMILES": "O=C(N1CCS(=O)(=O)CC1)N1C[C@H](c2ccc(OC(F)(F)F)cc2)C[C@H](c2nc(C3CC3)no2)C1", "observed": "cell-free assay", "technique": "competition with immobilised ligand", "tested at": "1 µM", "remaining binding": "100%"}
{"SMILES": "Cc1cnn2ncc(-c3ccnc(N(C)C)n3)c2c1", "observed": "binding", "tested at": "1 µM", "remaining binding": "73%"}
{"SMILES": "Cc1cc(NC(=O)c2cccc(S(F)(F)(F)(F)F)c2)cc(-n2ccn3nc(-c4cccnc4)cc23)c1", "observed": "cell-free assay", "technique": "competition with immobilised ligand", "tested at": "1 µM", "remaining binding": "27.2%"}
{"SMILES": "CN(C)c1nccc(-c2cnc3ncccn23)n1", "observed": "binding", "tested at": "1 µM", "remaining binding": "78%"}
{"SMILES": "CO[C@@H](C)c1c(Nc2ccc([C@H](N(C)C(=O)C3CCS(=O)(=O)CC3)C(F)(F)F)cc2)cnc2cc(Cl)nn12", "observed": "cell-free assay", "technique": "competition with immobilised ligand", "tested at": "1 µM", "remaining binding": "100%"}
{"SMILES": "CN(CCCC(F)(F)F)c1nccc(-c2cnn3ncccc23)n1", "observed": "binding", "tested at": "1 µM", "remaining binding": "100%"}
{"SMILES": "CNC(=O)[C@@H]1CC[C@@H](n2c(-c3ccc4cnccc4c3)nc3ccc(C(=O)NCc4cccc(C(N)=O)c4)cc32)C1", "observed": "binding", "technique": "competition with immobilised ligand", "tested at": "1 µM", "remaining binding": "100%"}
{"SMILES": "O=C(c1ccc(Nc2ncc(Cl)c(-c3ccc(Cl)s3)n2)cc1)N1CCC(N2CCCC2)CC1", "observed": "binding", "technique": "competition with immobilised ligand", "tested at": "1 µM", "remaining binding": "24%"}
{"SMILES": "CN(C)c1nccc(-c2cnn3ncccc23)n1", "observed": "binding", "tested at": "1 µM", "remaining binding": "72%"}
